# How the values were obtained:
# [1] = target: T1, Melanocyte-stimulating hormone receptor (Homo sapiens, UniProt Q01726); assay: Displacement of [125I][Nle4,D-Phe7]alpha-MSH from human MC1 receptor expressed in HEK293 cells; assay type: cell-based
# In short: (§1)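 Whole stably transfected HEK293 cells seeded 48 h before assay at 50000 cells/well. Binding buffer: MEM, 25 mM HEPES pH 7.4, 0.2% BSA, 1 mM 1,10-phenanthroline, leupeptin, bacitracin. Cells washed, lysed with NaOH/Triton X-100, gamma-counted. IC50 is mean of two triplicate experiments.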
# Target sequence in this assay (Q01726 whole entry): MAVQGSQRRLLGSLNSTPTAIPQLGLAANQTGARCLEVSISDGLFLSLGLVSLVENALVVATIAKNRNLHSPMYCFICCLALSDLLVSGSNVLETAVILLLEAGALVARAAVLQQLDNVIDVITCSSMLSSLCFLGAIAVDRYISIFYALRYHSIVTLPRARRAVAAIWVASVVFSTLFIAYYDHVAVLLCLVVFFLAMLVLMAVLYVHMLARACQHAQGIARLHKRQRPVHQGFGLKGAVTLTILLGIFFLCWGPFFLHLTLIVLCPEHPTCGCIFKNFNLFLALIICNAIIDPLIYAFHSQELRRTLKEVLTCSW
# [2] = target: T2, Melanocortin receptor 3 (Homo sapiens, UniProt P41968); assay: biochemical; assay type: cell-based, HEK293
# [3] = target: T3, Melanocortin receptor 4 (Homo sapiens, UniProt P32245); assay: biochemical; assay type: cell-based, HEK293
# [4] = target: T4, Melanocortin receptor 5 (Homo sapiens, UniProt P33032); assay: Displacement of [125I][Nle4,D-Phe7]alpha-MSH from human MC5 receptor expressed in HEK293 cells; assay type: cell-based; in short: as §1
# [5] = target: T4, Melanocortin receptor 5; assay: Agonist activity at human MC5 receptor expressed in HEK293 cells assessed as intracellular cAMP accumulation; assay type: functional, cell-based
# In short: (§2)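 HEK293 cells stably transfected with the receptor, seeded 48 h ahead at 50000 cells/well. Preincubated 1 min at 37 °C in Earle's balanced salt solution with 0.5 mM IBMX, then exposed to peptide for 3 min at 37 °C. cAMP measured by [3H]cAMP/PKA competition against a standard curve.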
# [6] = target: T2, Melanocortin receptor 3; assay: Antagonist activity at human MC3 receptor expressed in HEK293 cells assessed as inhibition of MT2 induced intracellular cAMP accumulation; assay type: functional, cell-based; details: for Kb: read-out: pA2 (converted)
# [7] = target: T1, Melanocyte-stimulating hormone receptor; assay: Agonist activity at human MC1 receptor expressed in HEK293 cells assessed as intracellular cAMP accumulation; assay type: functional, cell-based
# In short: (§3)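 Stably transfected HEK293 cells seeded 48 h before assay at 50000 cells/well. Cells preincubated 1 min at 37 °C in Earle's balanced salt solution with 0.5 mM IBMX, then exposed to varying peptide concentrations for 3 min at 37 °C. Cells boiled 7 min, cAMP quantified by [3H]cAMP/PKA competition against a standard curve.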
# Target sequence in this assay (Q01726 whole entry): as above
# [8] = target: T1, Melanocyte-stimulating hormone receptor; assay: Agonist activity at human MC1 receptor expressed in HEK293 cells assessed as intracellular cAMP accumulation at 10 uM relative to MT2; assay type: functional, cell-based
# In short: (§4)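 Stably transfected HEK293 cells seeded 48 h before assay at 50000 cells/well. Cells preincubated 1 min at 37 °C in Earle's balanced salt solution with 0.5 mM IBMX, then exposed to 10 μM peptide for 3 min at 37 °C. Cells boiled 7 min, cAMP measured by [3H]cAMP/PKA competition with a standard curve. Result expressed as percent of cAMP produced by 10 μM MT-II.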
# Target sequence in this assay (Q01726 whole entry, looked up): as the sequence (Q01726 whole entry) above
# [9] = target: T2, Melanocortin receptor 3; assay: Agonist activity at human MC3 receptor expressed in HEK293 cells assessed as intracellular cAMP accumulation at 10 uM relative to MT2; assay type: functional, cell-based; in short: as §4
# [10] = target: T3, Melanocortin receptor 4; assay: Agonist activity at human MC4 receptor expressed in HEK293 cells assessed as intracellular cAMP accumulation at 10 uM relative to MT2; assay type: functional, cell-based; in short: as §4
# [11] = target: T4, Melanocortin receptor 5; assay: Agonist activity at human MC5 receptor expressed in HEK293 cells assessed as intracellular cAMP accumulation at 10 uM relative to MT2; assay type: functional, cell-based; in short: as §4
# [12] = target: T2, Melanocortin receptor 3; assay: Agonist activity at human MC3 receptor expressed in HEK293 cells assessed as intracellular cAMP accumulation at 10 uM; assay type: functional, cell-based; in short: as §4
# [13] = target: T3, Melanocortin receptor 4; assay: Agonist activity at human MC4 receptor expressed in HEK293 cells assessed as intracellular cAMP accumulation at 10 uM; assay type: functional, cell-based; in short: as §4
# [14] = target: T4, Melanocortin receptor 5; assay: Agonist activity at human MC5 receptor expressed in HEK293 cells assessed as intracellular cAMP accumulation at 10 uM; assay type: functional, cell-based; in short: as §4
# [15] = target: T4, Melanocortin receptor 5; assay: Antagonist activity at human MC5 receptor expressed in HEK293 cells assessed as inhibition of MT2 induced intracellular cAMP accumulation; assay type: functional, cell-based; details: read-out: pA2 (converted)
# [16] = target: T2, Melanocortin receptor 3; assay: Agonist activity at human MC3 receptor expressed in HEK293 cells assessed as intracellular cAMP accumulation; assay type: functional, cell-based; in short: as §3
# [17] = target: T1, Melanocyte-stimulating hormone receptor; assay: Agonist activity at human MC1 receptor expressed in HEK293 cells assessed as intracellular cAMP accumulation at 10 uM; assay type: functional, cell-based; in short: as §4
# Target sequence in this assay (Q01726 whole entry, looked up): as the sequence (Q01726 whole entry) above
# [18] = target: T3, Melanocortin receptor 4; assay: Agonist activity at human MC4 receptor expressed in HEK293 cells assessed as intracellular cAMP accumulation; assay type: functional, cell-based; in short: as §2
# T3 sequence (P32245 whole entry): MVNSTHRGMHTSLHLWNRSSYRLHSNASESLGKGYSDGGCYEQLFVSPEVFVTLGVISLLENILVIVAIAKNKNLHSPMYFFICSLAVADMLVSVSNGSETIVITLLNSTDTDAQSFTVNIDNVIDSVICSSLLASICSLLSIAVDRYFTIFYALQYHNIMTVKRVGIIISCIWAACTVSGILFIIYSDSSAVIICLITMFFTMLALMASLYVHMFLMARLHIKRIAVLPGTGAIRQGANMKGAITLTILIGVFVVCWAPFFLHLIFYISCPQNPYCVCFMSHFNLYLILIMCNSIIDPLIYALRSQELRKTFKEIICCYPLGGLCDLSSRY
# T4 sequence (P33032 whole entry): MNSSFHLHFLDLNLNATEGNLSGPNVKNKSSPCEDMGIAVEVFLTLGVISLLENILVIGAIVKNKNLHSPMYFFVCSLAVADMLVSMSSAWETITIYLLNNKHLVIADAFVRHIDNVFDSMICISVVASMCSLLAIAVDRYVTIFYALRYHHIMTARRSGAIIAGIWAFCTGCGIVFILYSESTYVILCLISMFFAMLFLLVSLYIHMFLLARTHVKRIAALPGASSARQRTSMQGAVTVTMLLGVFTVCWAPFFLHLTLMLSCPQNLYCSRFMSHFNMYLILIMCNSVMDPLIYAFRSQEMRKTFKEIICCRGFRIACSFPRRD
# T2 sequence (P41968 whole entry): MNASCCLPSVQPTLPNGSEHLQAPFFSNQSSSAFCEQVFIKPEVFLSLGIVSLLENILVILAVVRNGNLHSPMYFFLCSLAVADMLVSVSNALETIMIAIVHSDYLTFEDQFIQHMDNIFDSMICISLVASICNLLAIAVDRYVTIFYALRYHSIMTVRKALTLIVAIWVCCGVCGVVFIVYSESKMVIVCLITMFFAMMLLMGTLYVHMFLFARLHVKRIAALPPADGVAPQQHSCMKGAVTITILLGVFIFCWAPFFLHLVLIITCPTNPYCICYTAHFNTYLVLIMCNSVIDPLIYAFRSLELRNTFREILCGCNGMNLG
IC50 [1],IC50 [2],IC50 [3],IC50 [4],EC50 [7],Activity [8],Activity [9],Activity [10],Activity [11],Activity [12],Activity [13],Activity [14],EC50 [16],Activity [17],Compound,EC50 [5],Kb [6],Kb [15],EC50 [18],Ki ([2]; hek293),pA2 ([6]; hek293)
> 10000 nM,> 10000 nM,> 10000 nM,> 10000 nM,> 1000 nM,15%,0%,0%,0%,0%,0%,0%,–,–,N=C(N)NCCC[C@@H]1NC(=O)[C@@H](Cc2ccccc2)NC(=O)c2cccc(n2)C(=O)NCCCC[C@@H](C(N)=O)NC(=O)[C@H](Cc2c[nH]c3ccccc23)NC1=O,–,–,–,–,–,–
> 10000 nM,> 1000 nM,777 nM,> 1000 nM,–,0%,100%,0%,0%,–,0%,0%,95 nM,0%,N=C(N)NCCC[C@@H]1NC(=O)[C@@H](Cc2ccccc2)NC(=O)[C@@H]2CCCN2C(=O)c2ccccc2C(=O)NCCCC[C@@H](C(N)=O)NC(=O)[C@H](Cc2c[nH]c3ccccc23)NC1=O,–,–,–,–,–,–
–,–,–,–,–,55%,0%,0%,0%,0%,0%,0%,–,–,N=C(N)NCCC[C@@H]1NC(=O)[C@@H](Cc2ccc3ccccc3c2)NC(=O)c2nccnc2C(=O)NCCCC[C@@H](C(N)=O)NC(=O)[C@H](Cc2c[nH]c3ccccc23)NC1=O,–,–,–,–,–,–
–,–,–,–,–,–,–,–,–,–,–,–,–,–,NC(=O)[C@@H]1CCCCNC(=O)CC[C@H](N)C(=O)N[C@@H](Cc2cnc[nH]2)C(=O)N[C@H](Cc2ccc3ccccc3c2)C(=O)N[C@@H](CCCN=C(N)N)C(=O)N[C@@H](Cc2c[nH]c3ccccc23)C(=O)N1,–,–,–,–,5.9 nM,10.6
> 10000 nM,> 1000 nM,> 1000 nM,> 10000 nM,–,–,–,–,–,–,–,–,–,–,NC(=O)[C@@H]1CCCCNC(=O)c2cccc(n2)C(=O)N[C@H](Cc2ccc3ccccc3c2)C(=O)N[C@@H](CCCN=C(N)N)C(=O)N[C@@H](Cc2c[nH]c3ccccc23)C(=O)N1,–,–,–,–,–,–
> 10000 nM,20 nM,520 nM,120 nM,–,0%,0%,0%,0%,0%,0%,0%,–,0%,N=C(N)NCCC[C@@H]1NC(=O)[C@@H](Cc2ccc3ccccc3c2)NC(=O)[C@@H]2CCCN2C(=O)/C=C\C(=O)NCCCC[C@@H](C(N)=O)NC(=O)[C@H](Cc2c[nH]c3ccccc23)NC1=O,–,–,–,–,–,–
410 nM,32 nM,430 nM,210 nM,> 5000 nM,80%,0%,0%,0%,0%,0%,0%,–,–,N=C(N)NCCC[C@@H]1NC(=O)[C@@H](Cc2ccc3ccccc3c2)NC(=O)[C@@H]2CCCN2C(=O)c2ccccc2C(=O)NCCCC[C@@H](C(N)=O)NC(=O)[C@H](Cc2c[nH]c3ccccc23)NC1=O,–,–,–,–,–,–
412 nM,1100 nM,> 10000 nM,> 10000 nM,> 10000 nM,60%,70%,0%,0%,–,0%,0%,27 nM,–,N=C(N)NCCC[C@@H]1NC(=O)[C@@H](Cc2ccccc2)NC(=O)c2nccnc2C(=O)NCCCC[C@@H](C(N)=O)NC(=O)[C@H](Cc2c[nH]c3ccccc23)NC1=O,–,–,–,–,–,–
–,–,–,–,–,0%,0%,0%,0%,0%,0%,0%,–,0%,N=C(N)NCCC[C@@H]1NC(=O)[C@@H](Cc2ccc3ccccc3c2)NC(=O)c2cccc(n2)C(=O)NCCCC[C@@H](C(N)=O)NC(=O)[C@H](Cc2c[nH]c3ccccc23)NC1=O,–,–,–,–,–,–
> 10000 nM,> 1000 nM,160 nM,790 nM,–,0%,80%,0%,0%,–,0%,0%,100 nM,0%,N=C(N)NCCC[C@@H]1NC(=O)[C@@H](Cc2ccccc2)NC(=O)[C@@H]2CCCN2C(=O)/C=C\C(=O)NCCCC[C@@H](C(N)=O)NC(=O)[C@H](Cc2c[nH]c3ccccc23)NC1=O,–,–,–,–,–,–
707 nM,23 nM,> 1000 nM,230 nM,> 3000 nM,–,–,–,–,–,–,–,–,–,NC(=O)[C@@H]1CCCCNC(=O)c2nccnc2C(=O)N[C@H](Cc2ccc3ccccc3c2)C(=O)N[C@@H](CCCN=C(N)N)C(=O)N[C@@H](Cc2c[nH]c3ccccc23)C(=O)N1,–,–,–,–,–,–

Compound,IC50 [1],IC50 [2],IC50 [3],IC50 [4],EC50 [7],Activity [8],Activity [9],Activity [10],Activity [11],Activity [12],Activity [13],Activity [14],EC50 [16],Activity [17],EC50 [5],Kb [6],Kb [15],EC50 [18],Ki ([2]; hek293),pA2 ([6]; hek293)
NC(=O)[C@@H]1CCCCNC(=O)CCCC(=O)N2CCC[C@H]2C(=O)N[C@H](Cc2ccc3ccccc3c2)C(=O)N[C@@H](CCCN=C(N)N)C(=O)N[C@@H](Cc2c[nH]c3ccccc23)C(=O)N1,> 10000 nM,11 nM,330 nM,27 nM,–,–,–,–,–,–,–,–,–,–,23 nM,0.158 nM,–,–,–,–
CCCC[C@@H]1NC(=O)CCC(=O)NCCCC[C@@H](C(N)=O)NC(=O)[C@H](Cc2c[nH]c3ccccc23)NC(=O)[C@H](CCCN=C(N)N)NC(=O)[C@@H](Cc2ccc3ccccc3c2)NC1=O,2000 nM,12 nM,300 nM,17 nM,> 1000 nM,–,–,–,–,–,–,–,–,–,–,5.01 nM,2 nM,–,–,–
NC(=O)[C@@H]1CCCCNC(=O)CCCC(=O)N2CCC[C@H]2C(=O)N[C@H](Cc2ccccc2)C(=O)N[C@@H](CCCN=C(N)N)C(=O)N[C@@H](Cc2c[nH]c3ccccc23)C(=O)N1,> 10000 nM,385 nM,> 1000 nM,870 nM,–,–,–,–,–,–,–,–,29 nM,–,570 nM,–,–,> 2000 nM,–,–
CCCC[C@@H]1NC(=O)CCC(=O)NCCCC[C@@H](C(N)=O)NC(=O)[C@H](Cc2c[nH]c3ccccc23)NC(=O)[C@H](CCCN=C(N)N)NC(=O)[C@@H](Cc2ccccc2)NC1=O,> 10000 nM,84 nM,930 nM,520 nM,–,–,–,–,–,–,–,–,–,–,> 1000 nM,–,–,–,–,–

# — ChEMBL document CHEMBL1140710, “Structure-activity relationships of cyclic lactam analogues of alpha-melanocyte-stimulating hormone (alpha-MSH) targeting the human melanocortin-3 receptor” (J Med Chem, 2008)
